Laboratory results reported in ChEMBL document CHEMBL2203145, “Synthesis and structure-activity relationships of tri-substituted thiazoles as RAGE antagonists for the treatment of Alzheimer's disease” (Bioorg Med Chem Lett, 2012).

What was measured:
[1] = biological target: T1, Advanced glycosylation end product-specific receptor (Homo sapiens, UniProt Q15109); experiment: Antagonist activity at human biotinylated RAGE assessed as inhibition of amyloid beta binding at 10 uM after 60 mins by ELISA
T1 sequence (Q15109 whole entry): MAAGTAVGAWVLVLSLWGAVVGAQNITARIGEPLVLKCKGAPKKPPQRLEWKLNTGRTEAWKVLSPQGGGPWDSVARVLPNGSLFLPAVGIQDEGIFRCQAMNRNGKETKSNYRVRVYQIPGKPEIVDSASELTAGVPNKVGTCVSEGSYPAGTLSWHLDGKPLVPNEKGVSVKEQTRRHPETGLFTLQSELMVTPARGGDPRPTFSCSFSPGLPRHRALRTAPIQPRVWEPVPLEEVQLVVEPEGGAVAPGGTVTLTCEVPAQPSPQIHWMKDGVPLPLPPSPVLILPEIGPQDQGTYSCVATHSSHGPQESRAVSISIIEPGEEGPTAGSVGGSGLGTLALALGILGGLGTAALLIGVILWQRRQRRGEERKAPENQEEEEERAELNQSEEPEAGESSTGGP
Method in brief: (§1)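 Biotinylated protein with Aβ in BSA-containing buffer incubated on a streptavidin-coated plate for 60 min at ambient temperature, then washed with TBS-T. Bound Aβ detected with HRP-conjugated 4G8 antibody (1:1000, TBS-T with 2.5% BSA) for 60 min at ambient temperature. Developed with TMB, stopped with sulfuric acid, absorbance read at 450 nm.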

[2] = biological target: Advanced glycosylation end product-specific receptor (Mus musculus) (UniProt Q62151); experiment: Antagonist activity at RAGE overexpressed in mouse bEND.3 cells assessed as inhibition of FITC-amyloid beta 42 transport across blood-brain barrier at 10 uM by fluorescence assay; type: functional, cell-based
Sequence of Advanced glycosylation end product-specific receptor (Mus musculus) (Q62151 whole entry): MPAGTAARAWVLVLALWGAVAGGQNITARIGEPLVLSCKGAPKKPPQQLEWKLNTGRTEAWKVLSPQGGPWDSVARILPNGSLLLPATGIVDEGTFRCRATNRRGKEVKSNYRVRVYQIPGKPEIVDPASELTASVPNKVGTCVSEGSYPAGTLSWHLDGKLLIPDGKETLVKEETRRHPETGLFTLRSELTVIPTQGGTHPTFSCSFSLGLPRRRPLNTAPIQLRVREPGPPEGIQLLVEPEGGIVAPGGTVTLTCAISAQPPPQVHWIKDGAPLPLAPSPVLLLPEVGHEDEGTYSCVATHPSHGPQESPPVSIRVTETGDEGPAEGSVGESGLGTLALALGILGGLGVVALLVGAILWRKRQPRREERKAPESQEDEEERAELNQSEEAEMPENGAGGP
Method in brief: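 RAGE-overexpressing bEND.3 cells grown 3–4 days to confluence on inserts to form a tight-junction barrier; TEER taken as resistance minus blank-insert resistance, times insert area. Aβ transport across the monolayer measured with compound at 10 µM; reported as % inhibition.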

[3] = biological target: T1, Advanced glycosylation end product-specific receptor; experiment: Antagonist activity at human biotinylated RAGE assessed as inhibition of amyloid beta binding after 60 mins by ELISA; method in brief: as §1
[4] = biological target: T1, Advanced glycosylation end product-specific receptor; experiment: Antagonist activity at RAGE transfected in CHO cells assessed as inhibition of amyloid beta 42-induced NFkappaB activation at 1 uM after 18 hrs by luciferase reporter gene assay; type: functional, cell-based
Method in brief: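 CHO-NF-κB-luciferase cells at 20,000 cells/well in Opti-MEM, incubated overnight, then treated with compound (1 µM) for 18 h at 37 °C with or without 5 µM Aβ42. Cells lysed in passive lysis buffer, lysate mixed with luciferase substrate, relative light units read on a luminometer.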

| SMILES | inhibition [1] [%] | inhibition [2] [%] | IC50 [3] [nM] | inhibition [4] [%] |
| --- | --- | --- | --- | --- |
| CCCCc1sc(-c2ccc(OCCCN3CCCC3)cc2)nc1-c1ccc(Oc2ccc(Cl)cc2)cc1 | 47.8 | – | – | – |
| CCCCc1sc(-c2ccc(OCCCN(CC)CC)cc2)nc1-c1ccc(Oc2ccc(Cl)cc2)cc1 | 58.9 | 73.3 | 1720 | – |
| CCCCc1sc(-c2ccc(Oc3ccc(Cl)cc3)cc2)nc1-c1ccc(O)cc1 | 0.2 | – | – | – |
| CCCCc1sc(-c2ccc(OCCCN3CCCCC3)cc2)nc1-c1ccc(Oc2ccc(Cl)cc2)cc1 | 59.2 | 64.3 | 1840 | 11.7 |
| CCCCc1sc(-c2ccc(Oc3ccc(Cl)cc3)cc2)nc1-c1ccc(OCC2CCCN(CC)C2)cc1 (stereo unspecified) | 55.9 | 68.3 | 1910 | – |
| CCCCc1sc(-c2ccc(OCCN(C)C)cc2)nc1-c1ccc(Oc2ccc(Cl)cc2)cc1 | 51.8 | 66.6 | 3180 | 2.1 |
| CCCCc1nc(-c2ccc(OCC3CCCN(CC)C3)cc2)sc1-c1ccc(Oc2ccc(Cl)cc2)cc1 (stereo unspecified) | 47.7 | – | – | – |
| CCCCc1sc(NC(=O)c2ccc(OCCCN(CC)CC)cc2)nc1-c1ccc(Oc2ccc(Cl)cc2)cc1 | 60.2 | – | 5590 | – |
| CCCCc1nc(-c2ccc(Oc3ccc(Cl)cc3)cc2)sc1-c1ccc(OCCCN(CC)CC)cc1 | 57.1 | 63.5 | 2010 | 10.3 |
| CCCCc1sc(-c2ccc(OCCN3CCCC3)cc2)nc1-c1ccc(Oc2ccc(Cl)cc2)cc1 | 64.2 | 39.5 | 910 | 2.5 |
| CCCCc1sc(-c2ccc(OCCN3CCN(C)CC3)cc2)nc1-c1ccc(Oc2ccc(Cl)cc2)cc1 | 54.7 | 68.6 | 1210 | 17.2 |
| CCCCc1sc(-c2ccc(OCCN3CCCCC3)cc2)nc1-c1ccc(Oc2ccc(Cl)cc2)cc1 | 60.1 | 55.3 | 1040 | 13.5 |
| CCCCc1sc(-c2ccc(OCCCN(C)C)cc2)nc1-c1ccc(Oc2ccc(Cl)cc2)cc1 | 46.2 | – | – | – |
| CCCCc1sc(-c2ccc(Oc3ccc(Cl)cc3)cc2)nc1-c1ccc(OCCCN(CC)CC)cc1 | 57 | 71.7 | 1120 | – |
| CCCCc1sc(-c2ccc(OCCCN3CCOCC3)cc2)nc1-c1ccc(Oc2ccc(Cl)cc2)cc1 | 40.6 | – | – | – |
| CCCCc1sc(Nc2ccc(OCCCN(CC)CC)cc2)nc1-c1ccc(Oc2ccc(Cl)cc2)cc1 | 60.9 | – | 550 | – |
| CCCCc1sc(-c2ccc(OCCCN3CCN(C)CC3)cc2)nc1-c1ccc(Oc2ccc(Cl)cc2)cc1 | 59.2 | 64.3 | 1240 | 3.1 |
| CCCCc1nc(-c2ccc(Oc3ccc(Cl)cc3)cc2)sc1-c1ccc(OCC2CCCN(CC)C2)cc1 (stereo unspecified) | 53.9 | 61.5 | 1140 | 4.9 |
| CCCCc1sc(-c2ccc(Oc3ccc(Cl)cc3)cc2)nc1-c1ccc(OCc2ccccc2)cc1 | 2.4 | – | – | – |
| CCCCc1sc(-c2ccc(OCCN3CCOCC3)cc2)nc1-c1ccc(Oc2ccc(Cl)cc2)cc1 | 22.9 | – | – | – |
| CCCCc1sc(-c2ccc(OCCN(CC)CC)cc2)nc1-c1ccc(Oc2ccc(Cl)cc2)cc1 | 55.1 | – | 1580 | 11.3 |
| CCCCc1nc(-c2ccc(OCCCN(CC)CC)cc2)sc1-c1ccc(Oc2ccc(Cl)cc2)cc1 | 49.6 | – | – | – |
| CCCCc1sc(-c2ccc(OCC3CCCN(CC)C3)cc2)nc1-c1ccc(Oc2ccc(Cl)cc2)cc1 (stereo unspecified) | 58 | 77.5 | 660 | 3 |
| CCCCc1sc(C(=O)Nc2ccc(OCCCN(CC)CC)cc2)nc1-c1ccc(Oc2ccc(Cl)cc2)cc1 | 48.1 | – | – | – |
